Measured values reported in ChEMBL document CHEMBL1121836, “Effect of structural change on acute toxicity and antiinflammatory activity in a series of imidazothiazoles and thiazolobenzimidazoles” (J Med Chem, 1981).
“And” between values parts separate entries of the source, which are not always exact repeats. Equal values may be shown once.

Columns and labels:
Mus musculus [1] = assay: Compound was evaluated for the percent reduction of carrageenan induced edema in mice at dose of 200 mg/kg; assay type: functional
[2] = Compound was evaluated for the toxicity in mice; assay type: organism-based; conditions: mouse, in vivo
Mus musculus [3] = assay: Compound was evaluated for the percent reduction of carrageenan induced edema in mice at dose of 3 mg/kg; assay type: functional
Rattus norvegicus [4] = assay: Compound was evaluated in the developed adjuvant arthritis assay at a dose of 300 mg/kg for the percent reduction of carrageenan induced edema (LHF) on 22nd day; assay type: functional
In short: (§1)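 Rats received 0.1 mL heat-killed Mycobacterium tuberculosis suspension (3.5 mg/mL) into the left hind footpad on day 1. On day 20, animals with developed arthritis (all four paws swollen, tail and ears involved) were used. Oral gavage in 0.25% methylcellulose (0.005 mL/g) on days 20 and 22. Hind paw volumes were recorded daily on days 20–23. Mean group volume is expressed as percent change from day 20.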

Mus musculus [5] = assay: Compound was evaluated for the percent reduction of carrageenan induced edema in mice at dose of 100 mg/kg; assay type: functional
Mus musculus [6] = assay: Percent analgesia in phenylquinone writhing assay at 10 mg/kg; assay type: functional
In short: (§2)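 Groups of 10 male mice were dosed orally with compound dissolved or suspended in 0.25% methylcellulose (0.25 mL per mouse). After the designated interval they were challenged ip with 0.25 mL of 0.02% phenylquinone in aqueous ethanol (95:5). Read-out is the percentage of mice protected from writhing.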

[7] = Lethal dose evaluated in NPP assay; assay type: toxicity, organism-based; conditions: mouse, in vivo
Rattus norvegicus [8] = assay: Compound was evaluated in the developed adjuvant arthritis assay at a dose of 30 mg/kg for the percent reduction of carrageenan induced edema (LHF) on 22nd day; assay type: functional; in short: as §1
Rattus norvegicus [9] = assay: Compound was evaluated in the developed adjuvant arthritis assay at a dose of 300 mg/kg for the percent reduction of carrageenan induced edema (LHF) on 21st day; assay type: functional; in short: as §1
Mus musculus [10] = organism: Mus musculus; assay: (§3) Neurotoxic dose that causes minimal recognizable neurotoxicity in 50% of animals tested; assay type: functional
In short: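 Mice dosed orally or intraperitoneally; neurotoxicity scored on five end points, including a positional sense test in which a hind leg lowered over a table edge should be quickly lifted back to a normal position. NTD50 is the dose giving minimal recognizable neurotoxicity in 50% of animals tested.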

Mus musculus [11] = assay: Compound was evaluated for the percent reduction of carrageenan induced edema in mice at dose of 30 mg/kg; assay type: functional
Rattus norvegicus [12] = assay: Compound was evaluated in the developed adjuvant arthritis assay at a dose of 100 mg/kg for the percent reduction of carrageenan induced edema (LHF) on 21st day; assay type: functional; in short: as §1
Rattus norvegicus [13] = organism: Rattus norvegicus; assay: (§4) Ulcerogenic dose that produced gastric lesions, ulcers and/or hemorrhage in 50% of the animals tested; assay type: functional, Stomach
In short: (§5)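 Ten male Sprague–Dawley rats (ca. 160 g) were fasted 24 h with water available, then dosed po with compound or vehicle. At 4 h they were killed with CO2, and stomachs were opened along the greater curvature. A nonbiased observer scored ulcers, pitting or hemorrhagic spots. UD50 (lesions in 50% of animals) was determined by Litchfield–Wilcoxon.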

Rattus norvegicus [14] = assay: Compound was evaluated in the developed adjuvant arthritis assay at a dose of 100 mg/kg for the percent reduction of carrageenan induced edema (LHF) on 23rd day; assay type: functional; in short: as §1
Rattus norvegicus [15] = assay: Compound was evaluated in the developed adjuvant arthritis assay at a dose of 300 mg/kg for the percent reduction of carrageenan induced edema (LHF) on 23rd day; assay type: functional; in short: as §1
Mus musculus [16] = organism: Mus musculus; assay: Dose giving one-half of average maximal [40%] response in phenylquinone writhing assay; assay type: functional
Mus musculus [17] = assay: Percent analgesia in phenylquinone writhing assay at 30 mg/kg; assay type: functional; in short: as §2
Mus musculus [18] = assay: Compound was evaluated for the percent reduction of carrageenan induced edema in mice at dose of 10 mg/kg; assay type: functional
Rattus norvegicus [19] = assay: Compound was evaluated in the developed adjuvant arthritis assay at a dose of 30 mg/kg for the percent reduction of carrageenan induced edema (LHF) on 21st day; assay type: functional; in short: as §1
Rattus norvegicus [20] = assay: Compound was evaluated in the developed adjuvant arthritis assay at a dose of 30 mg/kg for the percent reduction of carrageenan induced edema (LHF) on 23rd day; assay type: functional; in short: as §1
Mus musculus [21] = organism: Mus musculus; assay: Dose giving one-half of average maximal [40%] response in carrageenan assay; assay type: functional
Mus musculus [22] = assay: Percent analgesia in phenylquinone writhing assay at 100 mg/kg; assay type: functional; in short: as §2
Rattus norvegicus [23] = assay: Compound was evaluated in the developed adjuvant arthritis assay at a dose of 100 mg/kg for the percent reduction of carrageenan induced edema (LHF) on 22nd day; assay type: functional; in short: as §1
Mus musculus [24] = assay: Compound was evaluated for the percent reduction of carrageenan induced edema in mice at dose of 1 mg/kg; assay type: functional
Mus musculus [25] = assay: Compound was evaluated for the percent reduction of carrageenan induced edema in mice at dose of 25 mg/kg; assay type: functional
Mus musculus [26] = assay: Compound was evaluated for the percent reduction of carrageenan induced edema in mice at dose of 50 mg/kg; assay type: functional
Mus musculus [27] = assay: Compound was evaluated for the percent reduction of carrageenan induced edema in mice at dose of 40 mg/kg; assay type: functional
[28] = as §4; assay type: ADME, organism-based, Stomach; conditions: rat, in vivo; read-out: UD50 (the source's name); in short: as §5
[29] = as §3; assay type: toxicity, organism-based; conditions: mouse, in vivo; read-out: NTD50
In short: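 NTD50 in mice is the oral or intraperitoneal dose causing minimal recognizable neurotoxicity in 50% of animals, judged by five end points, including a positional sense test (hind leg lowered over a table edge should be lifted back).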

Mus musculus [30] = assay: Percent analgesia in phenylquinone writhing assay at 3 mg/kg; assay type: functional; in short: as §2
Mus musculus [31] = assay: Percent analgesia in phenylquinone writhing assay at 300 mg/kg; assay type: functional; in short: as §2
Mus musculus [32] = assay: Compound was evaluated for the percent reduction of carrageenan induced edema in mice at dose of 75 mg/kg; assay type: functional
Rattus norvegicus [33] = assay: Compound was evaluated in the developed adjuvant arthritis assay at a dose of 10 mg/kg for the percent reduction of carrageenan induced edema (LHF) on 22nd day; assay type: functional; in short: as §1
Rattus norvegicus [34] = assay: Compound was evaluated in the developed adjuvant arthritis assay at a dose of 10 mg/kg for the percent reduction of carrageenan induced edema (LHF) on 23rd day; assay type: functional; in short: as §1
Rattus norvegicus [35] = assay: Compound was evaluated in the developed adjuvant arthritis assay at a dose of 10 mg/kg for the percent reduction of carrageenan induced edema (LHF) on 21st day; assay type: functional; in short: as §1
Mus musculus [36] = assay: Compound was evaluated for the percent reduction of carrageenan induced edema in mice at dose of 150 mg/kg; assay type: functional

CC1=C(C(=O)Nc2c(C)cc(C)cc2C)SC2=NC(C)CN21 (stereo not drawn)
Reduction (Mus musculus [1]): 24%
LD50 [2]: 400 mg/kg

CS(=O)(=O)C1=C(c2ccccc2)N2CCN=C2S1
Reduction (Mus musculus [3]): 15%
Reduction (Rattus norvegicus [4]): 19%
Reduction (Mus musculus [5]): 30%
Analgesia (Mus musculus [6]): 10%
LD50 [7]: > 1000 mg/kg
Reduction (Rattus norvegicus [8]): 15%
Reduction (Rattus norvegicus [9]): 10%
NTD50 (Mus musculus [10]): 690 mg/kg
Reduction (Mus musculus [1]): 43%
Reduction (Mus musculus [11]): 26%
Reduction (Rattus norvegicus [12]): 11%
UD50 (Rattus norvegicus [13]): >100 mg/kg
Reduction (Rattus norvegicus [14]): 16%
Reduction (Rattus norvegicus [15]): 17%
ED50 (Mus musculus [16]): 30 mg/kg
Analgesia (Mus musculus [17]): 60%
Reduction (Mus musculus [18]): 33%
Reduction (Rattus norvegicus [19]): 10%
Reduction (Rattus norvegicus [20]): 7%
ED50 (Mus musculus [21]): 30 mg/kg
Analgesia (Mus musculus [22]): 90%
Reduction (Rattus norvegicus [23]): 26%
LD50 [2]: > 300 mg/kg

CC1=CSC2=NC3CCCCC3N12 (cis isomer)
Reduction (Mus musculus [24]): 15%
Reduction (Mus musculus [25]): 57%
Reduction (Mus musculus [26]): 80%
LD50 [2]: 20 mg/kg

CC1=C(C(=O)Nc2c(C)cc(C)cc2C)SC2=NCCN21
Reduction (Mus musculus [27]): 11%
LD50 [2]: 60 mg/kg

CS(=O)(=O)CC1=CSC2=NCCN12
Reduction (Mus musculus [1]): 11%

Cc1ccc(C(=O)c2ccc(CC(=O)O)n2C)cc1 [TOLMETIN]
Analgesia (Mus musculus [6]): 40%
NTD50 (Mus musculus [10]): >1000 mg/kg
ED50 (Mus musculus [16]): 22 mg/kg
TD50 [28]: 63 mg/kg
Analgesia (Mus musculus [17]): 60%
ED50 (Mus musculus [21]): 20 mg/kg
Analgesia (Mus musculus [22]): 80%

c1ccc(C2=C(c3ccccc3)N3CCN=C3S2)cc1
Reduction (Mus musculus [25]): 14%
LD50 [2]: 40 mg/kg

CCCCC1C(=O)N(c2ccccc2)N(c2ccccc2)C1=O [PHENYLBUTAZONE]
LD50 [7]: > 300 mg/kg
NTD50 (Mus musculus [10]): 690 mg/kg
UD50 (Rattus norvegicus [13]): 75 mg/kg
ED50 (Mus musculus [16]): 64 mg/kg
ED50 (Mus musculus [21]): 50 mg/kg

CC1=C(C(=O)Nc2cccc(C(F)(F)F)c2)SC2=NCCN21
Reduction (Mus musculus [1]): 36%
LD50 [2]: 240 mg/kg

CC1(C)CN2C(c3ccccc3)=CSC2=N1
Reduction (Mus musculus [27]): 0%
LD50 [2]: 60 mg/kg

Cc1cc(C)c(NC(=O)C2=C(c3ccccc3)N3CCN=C3S2)c(C)c1
Reduction (Mus musculus [26]): 23%
LD50 [2]: 80 mg/kg

COc1ccc2cc([C@H](C)C(=O)O)ccc2c1 [NAPROXEN]
UD50 (Rattus norvegicus [13]): 10 mg/kg
TD50 [29]: 370 mg/kg

OC1(C(F)(F)F)CSC2=NC3CCCCC3N21 (stereo not drawn)
Reduction (Mus musculus [1]): 18%

CC(C)(C)C1=CSC2=NC3CCCCC3N12 (stereo not drawn)
LD50 [2]: 20 mg/kg

CC1=C(C(=O)Nc2c(Br)cccc2Br)SC2=NCCN21
Reduction (Mus musculus [11]): 0%
LD50 [2]: 40 mg/kg

CC(C)Cc1ccc(C(C)C(=O)O)cc1 (stereo not drawn) [IBUPROFEN]
Analgesia (Mus musculus [6]): 50%
LD50 [7]: > 1000 mg/kg
NTD50 (Mus musculus [10]): 470 mg/kg
UD50 (Rattus norvegicus [13]): 60 mg/kg
Analgesia (Mus musculus [17]): 90%
Analgesia (Mus musculus [30]): 30%

CC1=C(C(=O)Nc2c(C)cc(C)cc2C)SC2=NC(C)(C)CN21
Reduction (Mus musculus [27]): 3%
LD50 [2]: 60 mg/kg

CC(=O)Oc1ccccc1C(=O)O [ASPIRIN]
Analgesia (Mus musculus [31]): 90%
UD50 (Rattus norvegicus [13]): 27 mg/kg
ED50 (Mus musculus [16]): 85 mg/kg
TD50 [29]: 200 mg/kg
Analgesia (Mus musculus [17]): 20%
ED50 (Mus musculus [21]): 70 mg/kg
Analgesia (Mus musculus [22]): 60%

CC1=C(C(=O)N2C(C)CCC2C)SC2=NCCN21 (stereo not drawn)
Reduction (Mus musculus [1]): 20%
LD50 [2]: 240 mg/kg

O=S(=O)(C1=C(c2ccccc2)N2CCN=C2S1)c1ccccc1
Reduction (Mus musculus [5]): 15%
Reduction (Mus musculus [11]): 6%
Reduction (Mus musculus [18]): 10%

CCOC(=O)C1(O)CSC2=NC3CCCCC3N21 (stereo not drawn)
Reduction (Mus musculus [1]): 3%

CC1=C(C(=O)Nc2ccccc2F)SC2=NCCN21
Reduction (Mus musculus [32]): 15%
LD50 [2]: 100 mg/kg

CC1(C)CN2C(CS(=O)(=O)c3ccccc3)=CSC2=N1
Reduction (Mus musculus [1]): 5%

CC1(O)CSC2=NC3CCCCC3N21 (stereo not drawn)
Reduction (Mus musculus [3]): 10%
Reduction (Rattus norvegicus [33]): 2%
Reduction (Mus musculus [25]): 7%
Reduction (Mus musculus [11]): 7%
Reduction (Rattus norvegicus [34]): 11%
Reduction (Mus musculus [26]): 45%
Reduction (Rattus norvegicus [35]): 3%
Reduction (Mus musculus [18]): 15%

CCOC(=O)Cc1ccc(C2=CSC3=NCCN23)cc1
Reduction (Mus musculus [36]): 0%
LD50 [2]: 180 mg/kg

CCOC(=O)C1=C(C)N2CCN=C2S1
Reduction (Mus musculus [26]): 2%
LD50 [2]: 180 mg/kg

CC1=C(C(=O)Nc2c(Cl)cccc2Cl)SC2=NCCN21
LD50 [2]: 60 mg/kg

CC1(C)SC2=NC3CCCCC3N2C1(O)c1ccccc1 (stereo not drawn)
Reduction (Mus musculus [1]; 200 mg/kg): 15% and 30%

CC1=CSC2=NC(C)(C)CN12
Reduction (Mus musculus [27]): 0%
LD50 [2]: 60 mg/kg
